Results as given in ChEMBL document CHEMBL4229461 (Bioorg Med Chem, 2018).
Values belong to the compound of their own block, whether it stands above or below them. Activity calls are given as the source filed them. The calls are words filed in the database; no cut-off is given here.

Legend:
HT-22 [1] = assay: Cytoprotection against glutamate-induced apoptosis in mouse HT22 cells assessed as decrease in Bax/Bcl2 ratio at 1 uM after 24 hrs by RT-PCR method; format: functional, cell-based
Outline: (§1)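 HT-22 mouse hippocampal cells grown in high-glucose DMEM with 10% heat-inactivated FBS at 37 °C, 5% CO2. Compound (1 μM; DMSO stock, final DMSO 0.025%) added together with 2 mM glutamate for 24 h. Transcripts measured by qRT-PCR. iNOS or Bax/Bcl-2 ratio reported as fold change vs untreated control (set at 1) by the ΔΔCt method.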

HT-22 [2] = assay: Cytoprotection against glutamate-induced oxidative stress in mouse HT22 cells assessed as decrease in iNOS mRNA level at 1 uM after 24 hrs by RT-PCR method; format: functional, cell-based; outline: as §1
HT-22 [3] = assay: Cytoprotection against glutamate-induced excitotoxicity in mouse HT22 cells assessed as increase in cell viability at 1 uM after 24 hrs by optical microscopic assay; format: functional, cell-based
Outline: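 Cells co-treated 24 h with 2 mM glutamate plus compound at 1 μM. Viable cells judged from optical microscope images.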

HT-22 [4] = assay: Cytoprotection against glutamate-induced excitotoxicity in mouse HT22 cells assessed as decrease in glutamate-induced cell cycle arrest at sub-G1 phase at 1 uM after 24 hrs by propidium iodide staining based flow cytometry; format: functional
Outline: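 HT-22 cells (1.5 × 10^5 per well) co-treated 24 h with 2 mM glutamate plus compound at 1 μM, final DMSO 0.025%. Pelleted, PBS-washed, stained 30 min in PI solution (50 μg/mL PI, Triton, Na citrate). DNA content read by flow cytometry and the SubG1 fraction scored. Mean of three independent experiments ± SD.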

HT-22 [5] = assay: Cytoprotection against glutamate-induced excitotoxicity in mouse HT22 cells assessed as increase in cell proliferation at 1 uM after 24 hrs by MTT assay; format: functional, cell-based
Outline: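 HT-22 cells (5 × 10^3 per well) co-treated 24 h at 37 °C with 2 mM glutamate plus compound at 1 μM, final DMSO 0.025%. MTT added to 0.5 mg/mL final for 2 h, formazan dissolved in acidified isopropanol/NP40, A570 read. Proliferation relative to untreated control (100%). Mean of at least three independent experiments ± SD.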

[6] = molecular target: T1, Amyloid-beta precursor protein (Homo sapiens, UniProt P05067); assay: Disruption of recombinant human amyloid beta (1 to 40) fibrils after 24 hrs by ThT fluorescence assay
[7] = molecular target: T1, Amyloid-beta precursor protein; assay: Disruption of recombinant human amyloid beta (1 to 40) fibrils after 2 hrs by ThT fluorescence assay
[8] = Cytotoxicity against mouse HT22 cells assessed as reduction in cell viability after 24 hrs by MTT assay; format: cell-based, HT-22
Outline: (§2)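 HT-22 cells (5 × 10^3 per well) plated, then treated the next day for 24 h with compound in complete medium (1–25 μM range; 10 mM DMSO stock, final DMSO 0.025%; DMSO as negative control). MTT at 0.5 mg/mL final, 2 h, 37 °C; formazan solubilized, A570 read. Mean of at least three independent experiments ± SD.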

HT-22 [9] = assay: Cytotoxicity against mouse HT22 cells assessed as reduction in cell viability at 5 uM after 24 hrs by MTT assay; format: cell-based; details: ht-22, 24 h; outline: as §2
[10] = molecular target: T1, Amyloid-beta precursor protein; assay: Disruption of recombinant human amyloid beta (1 to 40) fibrils at 10 uM after 24 hrs by ThT fluorescence assay relative to control
Outline: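 Aβ1-40 fibrils (10 μM in 150 mM MOPS, pH 6.9) incubated 24 h at 37 °C with compound at 10 μM. ThT added to 20 μM, 1 h at 37 °C in the dark, excitation 440 nm, emission 485 nm. Intensity normalized to fibrils alone. Triplicate, mean ± SD. Intrinsic compound fluorescence measured without peptide.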

[11] = molecular target: T1, Amyloid-beta precursor protein; assay: Disruption of recombinant human amyloid beta (1 to 40) fibrils at 10 uM after 24 hrs by atomic force microscopic method
Outline: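 10 μM Aβ1-40 fibrils plus 10 μM compound, incubated 24 h at 37 °C. Spread on fresh mica, adsorbed 5 min, water-washed, dried under nitrogen, imaged by AFM. No smoothing or noise reduction applied.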

HT-22 [12] = assay: Cytotoxicity against mouse HT22 cells assessed as reduction in cell viability at 10 uM after 24 hrs by MTT assay; format: cell-based; details: ht-22, 24 h; outline: as §2

T1 sequence (P05067 whole entry): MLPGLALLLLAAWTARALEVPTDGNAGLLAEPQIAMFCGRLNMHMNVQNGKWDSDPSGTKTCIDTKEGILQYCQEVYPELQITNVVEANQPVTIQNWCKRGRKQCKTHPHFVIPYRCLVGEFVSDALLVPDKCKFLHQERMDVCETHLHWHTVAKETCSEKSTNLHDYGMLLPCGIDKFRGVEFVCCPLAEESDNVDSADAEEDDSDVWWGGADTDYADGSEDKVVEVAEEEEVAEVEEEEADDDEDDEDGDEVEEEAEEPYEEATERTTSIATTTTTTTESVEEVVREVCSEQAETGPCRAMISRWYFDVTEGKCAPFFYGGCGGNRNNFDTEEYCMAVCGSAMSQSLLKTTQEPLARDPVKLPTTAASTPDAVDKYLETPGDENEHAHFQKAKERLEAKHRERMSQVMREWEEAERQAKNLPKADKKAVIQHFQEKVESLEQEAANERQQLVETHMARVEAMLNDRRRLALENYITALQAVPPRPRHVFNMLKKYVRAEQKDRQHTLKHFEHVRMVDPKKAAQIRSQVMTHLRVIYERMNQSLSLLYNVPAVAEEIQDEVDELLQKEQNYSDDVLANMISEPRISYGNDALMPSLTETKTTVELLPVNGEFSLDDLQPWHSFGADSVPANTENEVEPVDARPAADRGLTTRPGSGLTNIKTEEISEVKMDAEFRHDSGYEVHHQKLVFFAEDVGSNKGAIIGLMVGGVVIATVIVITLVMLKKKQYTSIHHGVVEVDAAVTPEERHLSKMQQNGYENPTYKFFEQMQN

DC50 ([6]; read-out: DC50): 1.95 µM
DC50 [7]: 1 µM
Structure (SMILES): COc1cc(/C=C/C(=O)/C=C(O)/C=C/c2ccc(OC(C)=O)c(OC)c2)ccc1OC(C)=O
Activity (HT-22 [1]): Active
Activity (HT-22 [2]): Active
Activity (HT-22 [3]): Active
Activity (HT-22 [4]): Active
Activity (HT-22 [5]): Active
MNTC at 24 h [8]: 1000 nM
Activity (HT-22 [9]): Toxic

Activity [10]: > 75%
DC50 ([6]; read-out: DC50): 1.16 µM
Structure (SMILES): COc1cc(/C=C/C(=O)/C(CCCN2C(=O)c3ccccc3C2=O)=C(O)/C=C/c2ccc(O)c(OC)c2)ccc1O

Activity [10]: Active
DC50 [6]: Not Active
Structure (SMILES): COc1cc(/C=C/C(=O)/C=C(/C)O)ccc1O

Activity [10]: Active
DC50 [6]: Not Active
Structure (SMILES): C(=C\c1cc(/C=C/c2ccccc2)[nH]n1)/c1ccccc1

Activity [10]: > 75%
Activity [6]: Dose-dependent effect
DC50 ([6]; read-out: DC50): 1.47 µM
Activity [7]: Dose-dependent effect
Structure (SMILES): COc1cc(/C=C/c2cc(/C=C/c3ccc(O)c(OC)c3)[nH]n2)ccc1O [CURCUMIN PYRAZOLE]

Activity [10]: Active
DC50 ([6]; read-out: DC50): 38.8 µM
Structure (SMILES): COc1cc(/C=C/c2cc(C)[nH]n2)ccc1O

Activity [10]: Active
DC50 [6]: Not Active
Structure (SMILES): O=C(/C=C/c1ccccc1)/C(CCCN1C(=O)c2ccccc2C1=O)=C(O)/C=C/c1ccccc1

DC50 [6]: Not Active
Structure (SMILES): COc1cccc(/C=C/C(=O)/C=C(O)/C=C/c2cccc(OC)c2)c1

Activity [10]: Active
DC50 [6]: Not Active
Activity [11]: inactive
Structure (SMILES): O=C(/C=C(O)/C=C/c1ccccc1)/C=C/c1ccccc1

Activity [10]: > 75%
Activity [6]: Dose-dependent effect
Activity [7]: Dose-dependent effect
Activity [11]: Active
Structure (SMILES): COc1cc(/C=C/C(=O)CC(=O)/C=C/c2ccc(O)c(OC)c2)ccc1O [CURCUMIN]
Activity (HT-22 [1]): Active
Activity (HT-22 [2]): Active
Activity (HT-22 [3]): Active
Activity (HT-22 [4]): Active
Activity (HT-22 [5]): Active
MNTC at 24 h [8]: 1000 nM
Activity (HT-22 [12]): Toxic

Activity [10]: > 75%
DC50 ([6]; read-out: DC50): 0.31 µM
DC50 [7]: 0.65 µM
Structure (SMILES): COc1cc(/C=C/c2cc(/C=C/c3ccc(OC(C)=O)c(OC)c3)[nH]n2)ccc1OC(C)=O
Activity (HT-22 [1]): Active
Activity (HT-22 [2]): Active
Activity (HT-22 [3]): Active
Activity (HT-22 [4]): Active
Activity (HT-22 [5]): Active
MNTC at 24 h [8]: 1000 nM
Activity (HT-22 [9]): Toxic
